ChEMBL document CHEMBL4038323, “Discovery and Kinetic Profiling of 7-Aryl-1,2,4-triazolo[4,3-a]pyridines: Positive Allosteric Modulators of the Metabotropic Glutamate Receptor 2” (J Med Chem, 2017)
Active and inactive are the calls of the source. The rule behind the calls is not given here.

Columns and labels:
[1] = tested on: CHO-K1; assay: Effect on cellular impedance in CHOK1 cells up to 1 uM measured for 20 mins with 15 sec time interval followed by 40 mins with 5 mins time interval and subsequently measured with 15 mins time interval by RTCA; assay type: functional, cell-based; conditions: Cricetulus griseus
Procedure, shortened: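 xCELLigence impedance used 40,000 cells/well of wild-type CHO-K1 or CHO-K1_hmGlu2, rested 30 min at room temperature, then 18 h at 37°C, 5% CO2. Cells got 100 nM or 1 µM compound. Reads: every 15 s for 20 min, 5 min for 40 min, then 15 min. Baseline-corrected; three repeats in duplicate.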

[2] = biological target: T1, Metabotropic glutamate receptor 2 (Homo sapiens, UniProt Q14416); assay: Displacement of [3H]-JNJ46281222 from human metabotropic glutamate receptor 2 expressed in CHOK1 cell membranes after 60 mins by liquid scintillation counting method
Target sequence in this assay (Q14416 whole entry): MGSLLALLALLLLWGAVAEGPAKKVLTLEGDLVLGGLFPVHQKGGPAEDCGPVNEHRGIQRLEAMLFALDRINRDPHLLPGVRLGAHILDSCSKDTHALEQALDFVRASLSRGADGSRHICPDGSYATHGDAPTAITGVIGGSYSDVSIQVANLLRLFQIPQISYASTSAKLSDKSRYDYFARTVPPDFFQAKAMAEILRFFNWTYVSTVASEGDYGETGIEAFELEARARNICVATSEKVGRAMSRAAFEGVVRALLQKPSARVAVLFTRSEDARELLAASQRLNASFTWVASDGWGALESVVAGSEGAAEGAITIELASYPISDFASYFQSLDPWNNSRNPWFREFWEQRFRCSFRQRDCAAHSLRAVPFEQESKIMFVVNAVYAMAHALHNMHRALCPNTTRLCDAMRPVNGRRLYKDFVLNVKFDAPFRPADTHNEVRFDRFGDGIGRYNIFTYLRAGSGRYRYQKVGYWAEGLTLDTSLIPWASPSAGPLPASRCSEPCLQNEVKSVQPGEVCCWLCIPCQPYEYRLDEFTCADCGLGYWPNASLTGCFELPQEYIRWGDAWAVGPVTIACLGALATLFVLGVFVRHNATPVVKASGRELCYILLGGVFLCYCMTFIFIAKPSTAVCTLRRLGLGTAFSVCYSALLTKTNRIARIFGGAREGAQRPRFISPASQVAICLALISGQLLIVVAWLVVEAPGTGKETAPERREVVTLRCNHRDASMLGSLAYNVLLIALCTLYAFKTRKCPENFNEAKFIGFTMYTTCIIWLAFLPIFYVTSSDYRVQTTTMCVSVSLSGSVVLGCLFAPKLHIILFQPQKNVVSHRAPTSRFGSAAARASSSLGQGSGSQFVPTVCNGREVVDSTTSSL

[3] = biological target: T1, Metabotropic glutamate receptor 2; assay: Binding affinity to human metabotropic glutamate receptor 2 expressed in CHOK1 cell membranes by scintillation proximity assay
Target sequence in this assay (Q14416 whole entry): as above

[4] = biological target: T1, Metabotropic glutamate receptor 2; assay: Positive allosteric modulation of human metabotropic glutamate receptor 2 expressed in CHOK1 cell membranes assessed as increase in glutamate-induced [35S]GTPgammaS binding preincubated for 30 mins followed by [35S]GTPgammaS addition measured after 30 mins by Topcount scintillation counting method; assay type: functional
Target sequence in this assay (Q14416 whole entry): as above

[5] = biological target: T1, Metabotropic glutamate receptor 2; assay: Displacement of [3H]JNJ-46281222 from human metabotropic glutamate receptor 2 expressed in CHOK1 cell membranes assessed as residence time measured every 30 sec for 120 mins by scintillation proximity assay
Procedure, shortened: (§1)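 For the SPA competition association, CHO-K1_hmGlu2 membranes (20 µg) were pre-coupled 30 min to WGA SPA beads, then mixed with 6 nM [3H]JNJ-46281222, competitor and 1 mM glutamate. Counts were read every 30 s for 120 min at 28°C.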

[6] = biological target: T1, Metabotropic glutamate receptor 2; assay: Displacement of [3H]JNJ-46281222 from human metabotropic glutamate receptor 2 expressed in CHOK1 cell membranes assessed as dissociation rate constant measured every 30 sec for 120 mins by scintillation proximity assay; procedure, shortened: as §1
[7] = biological target: T1, Metabotropic glutamate receptor 2; assay: Displacement of [3H]JNJ-46281222 from human metabotropic glutamate receptor 2 expressed in CHOK1 cell membranes assessed as association rate constant measured every 30 sec for 120 mins by scintillation proximity assay; procedure, shortened: as §1
[8] = biological target: T1, Metabotropic glutamate receptor 2; assay: Positive allosteric modulation of human metabotropic glutamate receptor 2 expressed in CHOK1 cells assessed as cellular impedance measured for 20 mins with 15 sec time interval followed by 40 mins with 5 mins time interval and subsequently measured with 15 mins time interval in presence of endogenous glutamate levels by RTCA; assay type: cell-based
Procedure, shortened: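 Whole-cell impedance (Cell Index) in CHO-K1_hmGlu2 cells, 40,000/well, 18 h at 37°C before compound addition. Endogenous glutamate was about 90 µM. […] Three experiments in duplicate.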
Target sequence in this assay (Q14416 whole entry): as above

[9] = biological target: T1, Metabotropic glutamate receptor 2; assay: Displacement of [3H]-JNJ46281222 from human metabotropic glutamate receptor 2 expressed in CHOK1 cell membranes after 60 mins by microbeta counting analysis
Target sequence in this assay (Q14416 whole entry): as above

[10] = biological target: T1, Metabotropic glutamate receptor 2; assay: Positive allosteric modulation of human metabotropic glutamate receptor 2 expressed in CHOK1 cells assessed as cellular impedance at 200 nM incubated for 5mins followed by compound washout in presence of endogenous glutamate levels by RTCA; assay type: cell-based
[11] = biological target: T1, Metabotropic glutamate receptor 2; assay: Positive allosteric modulation of human metabotropic glutamate receptor 2 expressed in CHOK1 cells assessed as cellular impedance response by label-free xCELLigence assay
[12] = tested on: Rattus norvegicus; assay: Effect on total sleep in Sprague-Dawley rat at 1 to 10 mg/kg, po measured for 2 hrs; assay type: ADME, organism-based; conditions: in vivo
[13] = tested on: Brain; assay: Unbound concentration in Sprague-Dawley rat brain at 10 mg/kg, po measured after 1 hr; assay type: ADME, organism-based; conditions: in vivo
[14] = tested on: Rattus norvegicus; assay: In vivo positive allosteric modulation of metabotropic glutamate receptor 2 in Sprague-Dawley rat assessed as reduction in REM at 10 mg/kg, po measured for 24 consecutive 5 mins period; assay type: functional, organism-based
Procedure, shortened: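 Sprague-Dawley rats (n=8 per group) received single oral doses of 1, 3 or 10 mg/kg or 20% CD vehicle. REM sleep was scored in 24 consecutive 5-min bins over the first 2 h. Comparison was by mixed-model ANOVA.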

[15] = biological target: Metabotropic glutamate receptor 1 (Homo sapiens) (UniProt Q13255); assay: Agonist activity at human metabotropic glutamate receptor 1 expressed in HEK293 cells assessed as induction of Ca2+ internalization after 1 hr by fluo-4-AM dye based fluorescence assay; assay type: functional, cell-based
[16] = biological target: Metabotropic glutamate receptor 3 (Homo sapiens) (UniProt Q14832); assay: Antagonist activity at human metabotropic glutamate receptor 3 expressed in HEK293 cells assessed as inhibition of glutamate-induced Ca2+ internalization after 1 hr by fluo-4-AM dye based fluorescence assay; assay type: functional, cell-based
[17] = biological target: T1, Metabotropic glutamate receptor 2; assay: Positive allosteric modulation of human metabotropic glutamate receptor 2 expressed in CHOK1 cells assessed as cellular impedance at 600 nM incubated for 5mins followed by compound washout in presence of endogenous glutamate levels by RTCA; assay type: cell-based
[18] = biological target: Metabotropic glutamate receptor 4 (Homo sapiens) (UniProt Q14833); assay: Agonist activity at human metabotropic glutamate receptor 4 assessed as increase in [35S]GTPgammaS binding preincubated for 30 mins followed by [35S]GTPgammaS addition measured after 30 mins by Topcount scintillation counting method; assay type: functional
[19] = biological target: Metabotropic glutamate receptor 5 (Homo sapiens) (UniProt P41594); assay: Positive allosteric modulation of human metabotropic glutamate receptor 5 expressed in HEK293 cells assessed as induction of Ca2+ […] after 1 hr in the presence of glutamate by fluo-4-AM dye based fluorescence assay; assay type: functional, cell-based
[20] = biological target: Metabotropic glutamate receptor 6 (Rattus norvegicus) (UniProt P35349); assay: Agonist activity at rat metabotropic glutamate receptor 6 expressed in CHO cell membranes assessed as increase in [35S]GTPgammaS binding preincubated for 30 mins followed by [35S]GTPgammaS addition measured after 30 mins by Topcount scintillation counting method; assay type: functional
[21] = biological target: Metabotropic glutamate receptor 7 (Homo sapiens) (UniProt Q14831); assay: Antagonist activity at human metabotropic glutamate receptor 7 expressed in HEK293 cells assessed as inhibition of glutamate-induced Ca2+ internalization after 1 hr by fluo-4-AM dye based fluorescence assay; assay type: functional, cell-based
[22] = biological target: Metabotropic glutamate receptor 5 (Homo sapiens) (UniProt P41594); assay: Antagonist activity at human metabotropic glutamate receptor 5 expressed in HEK293 cells assessed as inhibition of glutamate-induced Ca2+ internalization after 1 hr by fluo-4-AM dye based fluorescence assay; assay type: functional, cell-based
[23] = biological target: Metabotropic glutamate receptor 6 (Rattus norvegicus) (UniProt P35349); assay: Antagonist activity at rat metabotropic glutamate receptor 6 expressed in CHO cell membranes assessed as inhibition of glutamate-induced [35S]GTPgammaS binding preincubated for 30 mins followed by [35S]GTPgammaS addition measured after 30 mins by Topcount scintillation counting method; assay type: functional
[24] = biological target: Metabotropic glutamate receptor 8 (Homo sapiens) (UniProt O00222); assay: Antagonist activity at human metabotropic glutamate receptor 8 expressed in HEK293 cells assessed as inhibition of glutamate-induced Ca2+ internalization after 1 hr by fluo-4-AM dye based fluorescence assay; assay type: functional, cell-based
[25] = biological target: Metabotropic glutamate receptor 7 (Homo sapiens) (UniProt Q14831); assay: Agonist activity at human metabotropic glutamate receptor 7 expressed in HEK293 cells assessed as induction of Ca2+ internalization after 1 hr by fluo-4-AM dye based fluorescence assay; assay type: functional, cell-based
[26] = biological target: Metabotropic glutamate receptor 4 (Homo sapiens) (UniProt Q14833); assay: Antagonist activity at human metabotropic glutamate receptor 4 assessed as inhibition of glutamate-induced [35S]GTPgammaS binding preincubated for 30 mins followed by [35S]GTPgammaS addition measured after 30 mins by Topcount scintillation counting method; assay type: functional
[27] = biological target: Metabotropic glutamate receptor 1 (Homo sapiens) (UniProt Q13255); assay: Antagonist activity at human metabotropic glutamate receptor 1 expressed in HEK293 cells assessed as inhibition of glutamate-induced Ca2+ internalization after 1 hr by fluo-4-AM dye based fluorescence assay; assay type: functional, cell-based
[28] = biological target: Metabotropic glutamate receptor 8 (Homo sapiens) (UniProt O00222); assay: Agonist activity at human metabotropic glutamate receptor 8 expressed in HEK293 cells assessed as induction of Ca2+ internalization after 1 hr by fluo-4-AM dye based fluorescence assay; assay type: functional, cell-based
[29] = biological target: Metabotropic glutamate receptor 5 (Homo sapiens) (UniProt P41594); assay: Agonist activity at human metabotropic glutamate receptor 5 expressed in HEK293 cells assessed as induction of Ca2+ internalization after 1 hr by fluo-4-AM dye based fluorescence assay; assay type: functional, cell-based
[30] = biological target: Metabotropic glutamate receptor 3 (Homo sapiens) (UniProt Q14832); assay: Agonist activity at human metabotropic glutamate receptor 3 expressed in HEK293 cells assessed as induction of Ca2+ internalization after 1 hr by fluo-4-AM dye based fluorescence assay; assay type: functional, cell-based

Chain of Metabotropic glutamate receptor 3 (Homo sapiens) (Q14832 23-879 limits assumed): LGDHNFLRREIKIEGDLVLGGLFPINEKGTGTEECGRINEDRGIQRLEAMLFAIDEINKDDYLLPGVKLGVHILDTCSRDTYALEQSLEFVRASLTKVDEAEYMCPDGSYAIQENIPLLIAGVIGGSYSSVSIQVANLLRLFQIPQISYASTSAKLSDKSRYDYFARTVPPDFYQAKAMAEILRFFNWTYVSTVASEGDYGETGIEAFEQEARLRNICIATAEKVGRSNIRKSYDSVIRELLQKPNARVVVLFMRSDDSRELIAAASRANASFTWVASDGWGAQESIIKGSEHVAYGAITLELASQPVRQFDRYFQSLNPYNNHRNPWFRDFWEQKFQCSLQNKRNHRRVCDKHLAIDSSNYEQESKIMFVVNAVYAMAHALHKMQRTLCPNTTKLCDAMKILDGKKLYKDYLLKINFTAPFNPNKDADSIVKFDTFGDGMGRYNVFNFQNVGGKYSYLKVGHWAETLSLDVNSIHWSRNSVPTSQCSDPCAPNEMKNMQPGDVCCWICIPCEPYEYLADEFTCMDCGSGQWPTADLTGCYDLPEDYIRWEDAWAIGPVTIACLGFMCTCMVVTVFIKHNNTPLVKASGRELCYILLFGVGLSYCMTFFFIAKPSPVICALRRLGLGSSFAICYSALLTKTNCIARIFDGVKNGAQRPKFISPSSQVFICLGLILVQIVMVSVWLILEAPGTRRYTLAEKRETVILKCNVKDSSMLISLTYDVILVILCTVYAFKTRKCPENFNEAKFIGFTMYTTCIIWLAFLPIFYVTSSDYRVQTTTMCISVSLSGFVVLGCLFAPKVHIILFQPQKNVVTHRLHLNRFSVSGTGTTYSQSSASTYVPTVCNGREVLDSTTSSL
Chain of Metabotropic glutamate receptor 5 (Homo sapiens) (P41594 21-1212 limits assumed): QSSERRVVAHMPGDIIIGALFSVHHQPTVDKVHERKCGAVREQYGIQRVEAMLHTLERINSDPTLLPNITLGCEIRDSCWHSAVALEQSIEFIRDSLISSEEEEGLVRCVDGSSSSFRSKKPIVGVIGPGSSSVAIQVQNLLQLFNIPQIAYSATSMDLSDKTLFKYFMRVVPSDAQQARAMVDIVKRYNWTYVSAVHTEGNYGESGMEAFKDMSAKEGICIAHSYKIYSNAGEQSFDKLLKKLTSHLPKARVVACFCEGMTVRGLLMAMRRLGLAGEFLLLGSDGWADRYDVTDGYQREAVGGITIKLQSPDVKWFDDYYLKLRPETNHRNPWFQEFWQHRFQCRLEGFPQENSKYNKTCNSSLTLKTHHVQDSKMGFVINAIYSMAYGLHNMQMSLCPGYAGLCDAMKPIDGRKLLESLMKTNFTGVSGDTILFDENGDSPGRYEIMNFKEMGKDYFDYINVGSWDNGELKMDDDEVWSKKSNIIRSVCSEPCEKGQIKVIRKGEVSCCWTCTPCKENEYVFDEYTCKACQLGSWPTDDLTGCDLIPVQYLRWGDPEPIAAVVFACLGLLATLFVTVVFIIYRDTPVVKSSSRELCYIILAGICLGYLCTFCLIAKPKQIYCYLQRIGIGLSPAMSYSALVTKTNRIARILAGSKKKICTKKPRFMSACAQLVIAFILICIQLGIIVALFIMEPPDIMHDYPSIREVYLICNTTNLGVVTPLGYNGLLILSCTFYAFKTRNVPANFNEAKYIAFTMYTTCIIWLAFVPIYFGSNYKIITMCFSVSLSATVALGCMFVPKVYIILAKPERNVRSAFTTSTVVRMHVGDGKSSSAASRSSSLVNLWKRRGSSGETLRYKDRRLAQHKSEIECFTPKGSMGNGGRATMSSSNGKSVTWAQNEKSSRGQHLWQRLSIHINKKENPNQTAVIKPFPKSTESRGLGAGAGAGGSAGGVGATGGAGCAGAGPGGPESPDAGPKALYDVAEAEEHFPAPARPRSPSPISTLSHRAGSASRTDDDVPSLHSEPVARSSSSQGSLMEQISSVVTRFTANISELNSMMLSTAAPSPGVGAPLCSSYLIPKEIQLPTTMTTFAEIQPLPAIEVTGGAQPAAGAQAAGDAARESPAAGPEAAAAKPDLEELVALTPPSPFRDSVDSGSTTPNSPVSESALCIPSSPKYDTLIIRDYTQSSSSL
Chain of Metabotropic glutamate receptor 6 (Rattus norvegicus) (P35349 whole entry): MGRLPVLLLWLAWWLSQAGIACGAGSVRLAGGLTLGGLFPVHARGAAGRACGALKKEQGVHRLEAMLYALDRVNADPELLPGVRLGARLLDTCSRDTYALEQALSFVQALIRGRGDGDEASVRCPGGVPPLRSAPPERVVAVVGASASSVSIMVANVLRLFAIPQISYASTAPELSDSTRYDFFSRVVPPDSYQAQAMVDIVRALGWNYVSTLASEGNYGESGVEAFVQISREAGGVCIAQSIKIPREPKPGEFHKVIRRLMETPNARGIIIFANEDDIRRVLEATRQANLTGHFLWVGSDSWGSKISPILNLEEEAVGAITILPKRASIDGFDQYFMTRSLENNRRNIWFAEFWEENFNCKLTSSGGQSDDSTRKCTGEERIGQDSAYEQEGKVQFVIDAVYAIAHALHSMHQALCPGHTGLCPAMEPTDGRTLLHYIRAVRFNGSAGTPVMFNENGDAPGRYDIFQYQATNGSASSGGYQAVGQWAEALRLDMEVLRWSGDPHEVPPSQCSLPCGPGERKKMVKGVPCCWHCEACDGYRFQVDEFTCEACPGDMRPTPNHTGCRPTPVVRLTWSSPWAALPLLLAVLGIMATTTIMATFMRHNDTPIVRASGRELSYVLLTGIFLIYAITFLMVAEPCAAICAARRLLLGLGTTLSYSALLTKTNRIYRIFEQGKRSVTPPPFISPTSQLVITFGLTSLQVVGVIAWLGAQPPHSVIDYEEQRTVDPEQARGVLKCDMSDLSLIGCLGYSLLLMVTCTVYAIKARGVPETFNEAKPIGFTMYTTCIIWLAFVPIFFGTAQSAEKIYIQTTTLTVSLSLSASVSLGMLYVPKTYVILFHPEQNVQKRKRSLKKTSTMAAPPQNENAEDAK
Chain of Metabotropic glutamate receptor 8 (Homo sapiens) (O00222 whole entry): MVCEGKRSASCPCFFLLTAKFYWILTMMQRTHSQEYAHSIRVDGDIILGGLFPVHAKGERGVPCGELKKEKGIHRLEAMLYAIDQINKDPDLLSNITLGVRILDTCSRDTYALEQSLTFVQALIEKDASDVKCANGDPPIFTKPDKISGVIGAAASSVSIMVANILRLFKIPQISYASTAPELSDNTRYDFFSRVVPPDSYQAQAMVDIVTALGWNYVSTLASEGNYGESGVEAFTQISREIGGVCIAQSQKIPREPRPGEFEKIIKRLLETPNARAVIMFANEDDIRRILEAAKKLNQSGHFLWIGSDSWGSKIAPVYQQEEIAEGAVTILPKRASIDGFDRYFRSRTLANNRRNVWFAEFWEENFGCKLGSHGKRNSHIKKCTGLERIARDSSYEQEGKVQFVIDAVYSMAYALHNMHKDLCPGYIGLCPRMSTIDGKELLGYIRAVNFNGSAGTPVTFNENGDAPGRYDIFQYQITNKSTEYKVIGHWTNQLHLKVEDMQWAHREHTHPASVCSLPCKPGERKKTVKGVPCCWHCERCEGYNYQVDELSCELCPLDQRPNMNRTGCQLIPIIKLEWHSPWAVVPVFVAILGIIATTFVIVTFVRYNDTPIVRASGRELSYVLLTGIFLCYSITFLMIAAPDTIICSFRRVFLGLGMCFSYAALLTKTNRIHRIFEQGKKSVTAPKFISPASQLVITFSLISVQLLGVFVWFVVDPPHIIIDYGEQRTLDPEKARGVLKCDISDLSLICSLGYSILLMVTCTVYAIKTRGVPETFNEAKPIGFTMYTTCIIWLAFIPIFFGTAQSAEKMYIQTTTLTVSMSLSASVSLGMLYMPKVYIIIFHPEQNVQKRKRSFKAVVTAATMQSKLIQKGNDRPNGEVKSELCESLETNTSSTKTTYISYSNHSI

Compound | Kd [3] | EC50 [4] | TIME [5] | K [6] | K [7] | EC50 [8] | Ki [9] | EC80 [11] | Activity [15] | inhibition [16] | Activity [18] | Activity [19] | Activity [20] | inhibition [21] | inhibition [22] | inhibition [23] | inhibition [24] | Activity [25] | inhibition [26] | inhibition [27] | also measured
FC(F)(F)c1c(CN2CCC(c3ccccc3)CC2)ccn2c(CC3CC3)nnc12 | – | – | – | – | – | – | – | – | – | – | – | – | – | – | – | – | – | – | – | – | Activity [1]: inactive
CC(C)C(=O)c1ccc(OCc2ccc(CNC(=O)c3cn(C)cn3)cc2)c(C(F)(F)F)c1O | 0.1 µM | 0.107 µM | 0.14 h | 0.12 min⁻¹ | 1.2 ×10⁶ /M/min | – | – | – | – | – | – | – | – | – | – | – | – | – | – | – | Ki [2]: 0.0794 µM
O[C@H]1CC[C@H](Nc2ccc(-c3ccn4c(CC(F)(F)F)nnc4c3Cl)cc2Cl)CC1 | 0.0108 µM | 0.0417 µM | 0.227 h | 0.074 min⁻¹ | 6.7 ×10⁶ /M/min | – | 0.00603 µM | – | inactive | inactive | inactive | inactive | inactive | inactive | inactive | inactive | inactive | inactive | inactive | inactive | Activity [28]: inactive; Activity [29]: inactive; Activity [30]: inactive

More lines, main results first:

Kd [3] | EC50 [4] | TIME [5] | K [6] | K [7] | EC50 [8] | Ki [9] | EC80 [11] | Activity [15] | inhibition [16] | Activity [18] | Activity [19] | Activity [20] | inhibition [21] | inhibition [22] | inhibition [23] | inhibition [24] | Activity [25] | inhibition [26] | inhibition [27] | Compound | also measured
0.0038 µM | 0.0186 µM | 0.25 h | 0.067 min⁻¹ | 1.8 ×10⁷ /M/min | 0.0186 µM | 0.00501 µM | 0.2 µM | – | – | – | – | – | – | – | – | – | – | – | – | FC(F)(F)c1c(-c2ccc(NC3CCOCC3)c(Cl)c2)ccn2c(CC3CC3)nnc12 | Activity [10]: inactive
0.0086 µM | 0.0186 µM | 0.0883 h | 0.189 min⁻¹ | 2.2 ×10⁷ /M/min | – | 0.00363 µM | – | – | – | – | – | – | – | – | – | – | – | – | – | Fc1cc(-c2ccn3c(CC4CC4)nnc3c2C(F)(F)F)ccc1Oc1ccnc(C2CC2)c1 | Activity [12]: Non-Toxic; Drug uptake(free) [13]: 3.5 ng/g; Activity [14]: Active
0.0123 µM | 0.038 µM | 0.0683 h | 0.241 min⁻¹ | 2 ×10⁷ /M/min | 0.0891 µM | 0.00525 µM | 0.6 µM | inactive | inactive | inactive | inactive | inactive | inactive | inactive | inactive | inactive | inactive | inactive | inactive | FC(F)(F)c1c(-c2ccc(OC3CCOCC3)c(Cl)c2)ccn2c(CC3CC3)nnc12 | Activity [17]: inactive; Activity [28]: inactive; Activity [29]: inactive; Activity [30]: inactive
